Results: ChEMBL document CHEMBL4622928, “Discovery of 5-(4-methylpiperazin-1-yl)-2-nitroaniline derivatives as a new class of SIRT6 inhibitors” (Bioorg Med Chem Lett, 2020)

Columns and labels:
[1] = target: T1, NAD-dependent protein deacylase sirtuin-6 (Homo sapiens, UniProt Q8N6T7); experiment: Inhibition of SIRT6 (unknown origin) using Ac-RYQK(Ac)-AMC as substrate by Fluor de Lys assay
[2] = target: T1, NAD-dependent protein deacylase sirtuin-6; experiment: Binding affinity to SIRT6 (unknown origin) by surface plasmon resonance assay
[3] = target: T1, NAD-dependent protein deacylase sirtuin-6; experiment: Binding affinity to SIRT6 (unknown origin) by isothermal titration calorimetry
[4] = Toxicity in mouse assessed as change in blood glucose level
Summary of the method: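 Normal (non-diabetic) mice were dosed, and blood glucose and body weight were tracked over the study.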

[5] = target: T2, NAD-dependent protein deacetylase sirtuin-2 (Homo sapiens, UniProt Q8IXJ6); experiment: Inhibition of SIRT2 (unknown origin)
T2 sequence (Q8IXJ6 whole entry): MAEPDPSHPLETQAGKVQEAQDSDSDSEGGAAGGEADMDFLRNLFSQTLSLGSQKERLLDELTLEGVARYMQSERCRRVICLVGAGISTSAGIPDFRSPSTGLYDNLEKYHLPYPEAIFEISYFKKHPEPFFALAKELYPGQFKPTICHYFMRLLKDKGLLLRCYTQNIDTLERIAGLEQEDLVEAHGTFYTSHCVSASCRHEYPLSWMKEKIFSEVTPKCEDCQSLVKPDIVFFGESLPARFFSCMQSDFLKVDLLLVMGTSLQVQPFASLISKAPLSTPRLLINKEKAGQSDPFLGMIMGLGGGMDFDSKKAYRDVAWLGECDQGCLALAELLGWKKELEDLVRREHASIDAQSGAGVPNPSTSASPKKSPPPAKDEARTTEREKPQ
Summary of the method: (§1)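 Each deacetylase was run in a Fluor de Lys (FDL) fluorogenic deacetylation assay as a selectivity screen, with compound tested at concentrations up to 200 μM. IC50 was estimated from the dose-response.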

[6] = target: Histone deacetylase 3 (Homo sapiens, UniProt O15379); experiment: Inhibition of HDAC3 (unknown origin); summary of the method: as §1
[7] = target: T3, Histone deacetylase 7 (Homo sapiens, UniProt Q8WUI4); experiment: Inhibition of HDAC7 (unknown origin); summary of the method: as §1
T3 sequence (Q8WUI4 whole entry): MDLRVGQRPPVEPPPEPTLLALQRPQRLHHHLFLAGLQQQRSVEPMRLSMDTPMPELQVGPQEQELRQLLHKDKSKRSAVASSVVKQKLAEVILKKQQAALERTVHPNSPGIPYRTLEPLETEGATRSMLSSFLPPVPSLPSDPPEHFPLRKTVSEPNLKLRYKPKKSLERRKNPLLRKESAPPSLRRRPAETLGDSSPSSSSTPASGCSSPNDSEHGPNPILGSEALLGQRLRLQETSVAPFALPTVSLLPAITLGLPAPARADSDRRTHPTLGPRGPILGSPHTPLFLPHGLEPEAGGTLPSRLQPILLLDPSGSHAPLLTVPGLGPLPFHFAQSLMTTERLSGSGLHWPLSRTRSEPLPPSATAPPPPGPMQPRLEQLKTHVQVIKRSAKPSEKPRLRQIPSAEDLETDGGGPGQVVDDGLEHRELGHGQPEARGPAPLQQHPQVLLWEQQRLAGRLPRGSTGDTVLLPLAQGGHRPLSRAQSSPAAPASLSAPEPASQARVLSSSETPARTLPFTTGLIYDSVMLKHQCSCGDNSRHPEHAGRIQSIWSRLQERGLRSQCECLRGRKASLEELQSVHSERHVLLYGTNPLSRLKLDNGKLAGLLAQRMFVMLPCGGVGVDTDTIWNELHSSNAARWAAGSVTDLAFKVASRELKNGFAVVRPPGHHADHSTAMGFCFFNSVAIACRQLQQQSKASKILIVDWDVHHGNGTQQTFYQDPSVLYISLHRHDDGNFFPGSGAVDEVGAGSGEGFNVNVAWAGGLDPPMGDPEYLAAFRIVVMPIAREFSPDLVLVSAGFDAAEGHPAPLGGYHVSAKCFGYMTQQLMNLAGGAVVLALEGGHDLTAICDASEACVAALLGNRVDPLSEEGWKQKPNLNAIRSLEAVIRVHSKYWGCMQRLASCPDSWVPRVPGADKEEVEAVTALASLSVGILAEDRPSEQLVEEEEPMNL

[8] = target: T4, Histone deacetylase 8 (Homo sapiens, UniProt Q9BY41); experiment: Inhibition of HDAC8 (unknown origin); summary of the method: as §1
T4 sequence (Q9BY41 whole entry): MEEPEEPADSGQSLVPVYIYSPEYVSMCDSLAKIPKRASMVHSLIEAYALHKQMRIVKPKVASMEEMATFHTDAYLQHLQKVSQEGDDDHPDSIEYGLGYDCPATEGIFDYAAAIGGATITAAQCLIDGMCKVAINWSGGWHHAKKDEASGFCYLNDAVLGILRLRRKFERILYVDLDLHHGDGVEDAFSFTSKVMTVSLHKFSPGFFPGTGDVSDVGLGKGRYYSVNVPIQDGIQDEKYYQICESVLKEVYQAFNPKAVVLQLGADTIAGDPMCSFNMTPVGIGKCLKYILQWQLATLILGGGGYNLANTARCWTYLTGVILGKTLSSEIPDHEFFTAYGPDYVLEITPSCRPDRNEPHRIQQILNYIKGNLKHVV

[9] = target: Histone deacetylase 9 (Homo sapiens, UniProt Q9UKV0); experiment: Inhibition of HDAC9 (unknown origin); summary of the method: as §1
[10] = target: T1, NAD-dependent protein deacylase sirtuin-6; experiment: Inhibition of SIRT6 in human BxPC3 cells assessed as increase in H3K9Ac expression measured after 48 hrs by Western blot analysis; assay type: cell-based; details: BXPC-3
Summary of the method: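 BxPC-3 cells were exposed to 0.78, 1.56, 3.13, 6.25, 12.5 and 25 μM compound for 48 h. Histone H3K9ac and H3K18ac levels were then assessed by western blot, with β-actin as the loading control. Acetylation increase is read as cellular SIRT6 deacetylase inhibition.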

T1 sequence (Q8N6T7 whole entry): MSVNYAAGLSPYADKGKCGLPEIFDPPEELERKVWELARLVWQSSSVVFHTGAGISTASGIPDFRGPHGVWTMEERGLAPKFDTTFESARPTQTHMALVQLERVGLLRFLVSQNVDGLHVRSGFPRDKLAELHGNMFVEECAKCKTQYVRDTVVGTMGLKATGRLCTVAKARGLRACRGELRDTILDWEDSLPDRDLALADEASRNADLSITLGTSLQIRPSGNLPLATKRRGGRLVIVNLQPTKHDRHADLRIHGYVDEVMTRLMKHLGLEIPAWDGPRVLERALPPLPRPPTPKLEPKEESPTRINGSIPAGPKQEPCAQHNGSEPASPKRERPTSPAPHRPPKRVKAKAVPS
Sequence of Histone deacetylase 9 (Q9UKV0 whole entry): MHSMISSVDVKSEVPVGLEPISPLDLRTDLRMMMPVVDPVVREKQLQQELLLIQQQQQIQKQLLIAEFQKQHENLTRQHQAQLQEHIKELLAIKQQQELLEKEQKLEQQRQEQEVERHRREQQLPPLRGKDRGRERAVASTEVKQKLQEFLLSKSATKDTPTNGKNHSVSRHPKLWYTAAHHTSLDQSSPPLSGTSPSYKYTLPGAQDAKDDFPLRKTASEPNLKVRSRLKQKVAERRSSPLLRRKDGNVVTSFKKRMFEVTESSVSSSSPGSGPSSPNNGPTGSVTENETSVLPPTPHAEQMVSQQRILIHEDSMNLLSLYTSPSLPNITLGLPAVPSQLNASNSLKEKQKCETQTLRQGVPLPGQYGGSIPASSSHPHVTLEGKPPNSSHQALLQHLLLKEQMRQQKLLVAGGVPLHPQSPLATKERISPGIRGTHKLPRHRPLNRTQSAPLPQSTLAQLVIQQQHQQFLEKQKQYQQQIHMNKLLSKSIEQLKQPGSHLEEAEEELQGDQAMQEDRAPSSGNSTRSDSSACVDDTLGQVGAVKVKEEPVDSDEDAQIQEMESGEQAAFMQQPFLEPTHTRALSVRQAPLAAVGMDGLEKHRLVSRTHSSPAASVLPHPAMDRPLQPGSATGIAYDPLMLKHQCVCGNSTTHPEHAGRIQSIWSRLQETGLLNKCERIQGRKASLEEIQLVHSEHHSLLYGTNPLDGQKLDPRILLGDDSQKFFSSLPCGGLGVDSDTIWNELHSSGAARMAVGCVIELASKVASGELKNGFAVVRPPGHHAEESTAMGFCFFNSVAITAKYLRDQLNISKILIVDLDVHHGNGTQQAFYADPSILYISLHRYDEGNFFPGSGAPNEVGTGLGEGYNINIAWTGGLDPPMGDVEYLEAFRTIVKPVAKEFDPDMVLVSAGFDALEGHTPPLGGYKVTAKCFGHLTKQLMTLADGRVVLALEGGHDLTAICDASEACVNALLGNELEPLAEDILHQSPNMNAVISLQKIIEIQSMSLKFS
Sequence of Histone deacetylase 3 (O15379 whole entry): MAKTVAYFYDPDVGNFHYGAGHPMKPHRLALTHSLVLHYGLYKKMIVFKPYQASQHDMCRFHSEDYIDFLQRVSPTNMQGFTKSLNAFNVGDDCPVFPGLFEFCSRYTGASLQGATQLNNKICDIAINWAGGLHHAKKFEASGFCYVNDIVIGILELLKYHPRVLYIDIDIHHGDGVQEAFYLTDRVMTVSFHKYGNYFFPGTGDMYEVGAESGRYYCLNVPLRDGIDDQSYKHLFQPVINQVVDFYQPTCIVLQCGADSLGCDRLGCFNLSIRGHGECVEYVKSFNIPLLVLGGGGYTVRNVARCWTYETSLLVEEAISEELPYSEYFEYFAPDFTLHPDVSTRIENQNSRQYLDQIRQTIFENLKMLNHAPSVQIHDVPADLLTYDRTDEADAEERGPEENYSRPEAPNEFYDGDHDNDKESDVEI

## CN1CCN(c2ccc([N+](=O)[O-])c(N)c2)CC1
[1]
  IC50: 4.93 µM
[2]
  Kd: 9.76 µM
[3]
  Kd: 10 µM
[4]
  Activity: Non-Toxic
[5]
  IC50: > 200 µM
[6]
  IC50: > 200 µM
[7]
  IC50: > 200 µM
[8]
  IC50: > 200 µM
[9]
  IC50: > 200 µM
[10]
  inhibition: Dose-dependent effect
